Measurements of several laboratories.
Lines come from different studies, so protocols differ.
Target: Tyrosine-protein kinase Yes (YES1, Homo sapiens, UniProt P07947)

| SMILES | test | setting | endpoint | result |
| --- | --- | --- | --- | --- |
| CS(=O)(=O)N1CCCC(NC(=O)[C@H](CCC2CCCCC2)NC(=O)c2ccc(CNC(=O)c3cnc4ccccn34)cc2)C1 (stereo partly shown) | cell-free assay, competition with immobilised ligand | 0.1 µM | remaining binding | 88% |
| COc1cc(Nc2cnc(C#N)c(O[C@H](C)CN(C)C)n2)ncc1-c1cnn(C)c1 | enzyme activity, inhibitor, radiometric | 10 µM | remaining activity | 39% |
| CCC(=O)N[C@H]1CC[C@@H](C(=O)N(C)c2ccc(-c3nc4ccccc4o3)cc2)C1 | cell-free assay, competition with immobilised ligand | 1 µM | remaining binding | 82% |
| O=C1Nc2ccc(Cl)cc2C1=Cc1cc(Cl)c(O)c(Cl)c1 | cell-free assay | 0.5 µM | remaining signal | 78.3% |
| CC(C)(C)C(=O)c1sc(NC2CCCCC2)nc1N | enzyme activity, inhibitor | 10 µM | remaining activity | 109% |
| Oc1cccc(-c2nc(N3CCOCC3)c3oc4ncccc4c3n2)c1 | enzyme activity, inhibitor | 10 µM | remaining activity | 92% |
| Cc1sc(C(=O)NC2COC2)cc1-n1cc(NC(=O)Nc2c(F)cccc2Cl)cn1 | enzyme activity, inhibitor | 10 µM | remaining activity | 81.4% |
| Cc1cc(NC(=O)c2cccc3cc(-c4cccc5[nH]nc(N)c45)ccc23)ccc1F | enzyme activity, inhibitor | 0.1 µM | activity vs control | 108% |
| CCCCN(CCCC)C(=O)CN1C[C@H](c2cc(OC)c3c(c2)OCO3)[C@@H](C(=O)O)[C@@H]1CC(C)(C)CCC | cell-free assay, competition with immobilised ligand | 1 µM | remaining binding | 100% |
| CC(C)(O)[C@H]1CC[C@H](Nc2ccc3ncc(-c4cccc(C(F)(F)F)c4)n3n2)CC1 | enzyme activity, inhibitor | 1 µM | remaining activity | 18.1% |
| FC(F)(F)Oc1cccc(-c2cnc3ccc(-c4ccncc4)nn23)c1 | enzyme activity, inhibitor, radiometric | 1 µM | activity vs control | 82% |
| CC(C)(C)c1nc2c(s1)c1nc(N)ncc1c1ccc(NS(=O)(=O)c3c(F)cccc3F)c(F)c12 | enzyme activity, inhibitor, radiometric | 1 µM | remaining activity | 124% |
| COc1cc2nccc(Oc3ccc(NC(=O)c4c5n(n(-c6ccc(F)cc6)c4=O)CCCC5)cc3)c2cc1OC | enzyme activity, inhibitor | 0.1 µM | inhibition | 1% |
| c1ccc(CNc2nc(N3CCOc4ccccc43)nc3c2CCCC3)cc1 | target engagement in cells, inhibitor, chemoproteomics | 20 mM | inhibition | -4.3% |
| CO[C@@H](C)c1c(Nc2ccc([C@H](N(C)C(=O)C3CCS(=O)(=O)CC3)C(F)(F)F)cc2)cnc2cc(Cl)nn12 | cell-free assay, competition with immobilised ligand | 1 µM | remaining binding | 99% |
| C=CC(=O)Nc1cc(Nc2nccc(Nc3cc(Cl)c(F)cc3C(C)(C)O)n2)c(OC)cc1N1CC[C@@H](N(C)C)C1 | enzyme activity, inhibitor | 1 µM | inhibition | 51% |

| SMILES | test | setting | endpoint | result |
| --- | --- | --- | --- | --- |
| CCOc1cc(-c2nncn2C)ccc1Nc1ncc2cc(C)nc(NCC(C)(C)C)c2n1 | enzyme activity, inhibitor, FRET | 1 µM | inhibition | 22% |
| N#CCCc1ccc2c(c1)-c1[nH]c3ccc([N+](=O)[O-])cc3c1CC(=O)N2 | cell-free assay | 0.5 µM | remaining signal | 35.8% |
| O=C(O)[C@H]1[C@H](Cn2nnc3ccccc3c2=O)CC[C@@H]1C(=O)c1ccc(OCCC2CCOCC2)cc1 | cell-free assay, competition with immobilised ligand | 1 µM | remaining binding | 100% |
| COc1cc2ncnc(Nc3ccc(Oc4ccccc4)c(C)c3C)c2cc1OC | enzyme activity, inhibitor | 1 µM | inhibition | 88% |
| Cc1ccc(C(=O)NCc2ccsc2)cc1C#Cc1cn(C(C)C)c2ncnc(N)c12 | enzyme activity, inhibitor | 1 µM | activity vs control | 2% |
| O=C(N1CCS(=O)(=O)CC1)N1C[C@H](c2ccc(OC(F)(F)F)cc2)C[C@H](c2nc(C3CC3)no2)C1 | cell-free assay, competition with immobilised ligand | 1 µM | remaining binding | 96% |
| Cc1ccc(Nc2nccc(N(C)c3ccc4c(C)n(C)nc4c3)n2)cc1S(N)(=O)=O | cell-free assay | 0.5 µM | remaining signal | 52.6% |
| CCCOc1ccc(OC)c(F)c1C(=O)c1ccc(C(=O)N[C@@H]2CNC[C@H]2NC(=O)c2ccc3[nH]ncc3c2)cc1 | enzyme activity, inhibitor | 10 µM | remaining activity | 41% |
| O=C(Nc1cnn(-c2csc(C(=O)NC3COC3)c2)c1)Nc1c(F)cccc1Cl | enzyme activity, inhibitor | 5 µM | remaining activity | 91% |
| CCN(CC)c1ccc(C2=NNC(=O)CC2C)cc1[N+](=O)[O-] (stereo not shown) | enzyme activity, inhibitor | 10 µM | remaining activity | 105% |
| CC/C(=N\NC(=O)NCc1cccc(O)c1)c1ccc(O)c(C)c1O | enzyme activity, inhibitor | 0.1 µM | inhibition | 4.5% |
| CC(C)(O)c1cncc(-c2nc3ccc(F)cc3n2C2CC2)c1 | cell-free assay, competition with immobilised ligand | 1 µM | remaining binding | 100% |
| Cc1ccc(C(=O)Nc2ccc(CN3CCN(C)CC3)c(C(F)(F)F)c2)cc1C#Cc1cnc2cccnn12 | enzyme activity | 23.5 nM | remaining activity | 34% |
| CC(=O)c1c(NS(C)(=O)=O)c2cc(-c3ccc(Cl)cc3)c(-c3ccc(Cl)cc3Cl)nc2n(C)c1=O | cell-free assay, competition with immobilised ligand | 1 µM | remaining binding | 96% |
| Nc1ncnc2occ(-c3ccc(NC(=O)Nc4cc(C(F)(F)F)ccc4F)cc3)c12 | cell-free assay | 20 µM | remaining signal | 2.9% |
